Reference: PMC6528680 (Journal of natural products, 2019)
Like-named read-outs stand apart in the source and are kept apart here.

How the values were obtained:
[1] = tested on: RANKL-stimulated osteoclast formation in RAW 264.7 cells; assay: RANKL-stimulated osteoclastogenesis assay; type: cell-based, murine; conditions: even at 10-fold higher doses than the curcumin IC50
Outline: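 RAW 264.7 cells were seeded at 5×10^3/well in DMEM with 10% FBS and 1% pen/strep and left to adhere overnight at 37°C, 5% CO2. They were pretreated 4 h with the test compound, then stimulated with recombinant mouse RANKL (50 ng/mL final) for 72 h at 37°C. TRAP-positive multinucleated osteoclasts were counted. n=4/group, mean ± SEM.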

GUSB [2] = molecular target: T1, GUSB (Mus musculus, UniProt P12265); type: biochemical, C57BL/6J mice; conditions: 0.5 μM curcumin-glucuronide added ex vivo, sodium acetate buffer 50 mM pH 5, 2 h
T1 sequence (P12265 23-648): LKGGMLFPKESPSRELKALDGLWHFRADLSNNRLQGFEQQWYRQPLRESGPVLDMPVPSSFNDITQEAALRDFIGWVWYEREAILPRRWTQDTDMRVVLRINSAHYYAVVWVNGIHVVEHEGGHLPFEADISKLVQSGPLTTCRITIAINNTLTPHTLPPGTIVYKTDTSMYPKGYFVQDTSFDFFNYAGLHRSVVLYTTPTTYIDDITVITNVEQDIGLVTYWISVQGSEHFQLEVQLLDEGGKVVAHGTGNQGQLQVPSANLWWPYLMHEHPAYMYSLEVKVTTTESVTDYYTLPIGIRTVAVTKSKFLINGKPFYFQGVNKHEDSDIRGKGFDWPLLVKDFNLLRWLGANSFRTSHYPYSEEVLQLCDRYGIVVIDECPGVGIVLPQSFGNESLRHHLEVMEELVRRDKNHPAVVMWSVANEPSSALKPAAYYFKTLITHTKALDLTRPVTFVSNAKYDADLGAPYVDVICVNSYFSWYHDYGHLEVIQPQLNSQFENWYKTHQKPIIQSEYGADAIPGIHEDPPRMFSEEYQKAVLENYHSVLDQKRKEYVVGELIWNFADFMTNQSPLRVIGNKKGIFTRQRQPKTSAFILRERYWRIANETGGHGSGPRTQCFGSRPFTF

rh-HPSE = molecular target: T2, rh-HPSE (Homo sapiens, UniProt Q9Y251); assay: Deconjugation of curcumin-glucuronide by recombinant enzyme; type: biochemical; conditions: 5 μg/mL (100 nM) enzyme, 459 nM substrate, 24 h, 37°C, pH 5
T2 sequence (Q9Y251 158-543 limits assumed): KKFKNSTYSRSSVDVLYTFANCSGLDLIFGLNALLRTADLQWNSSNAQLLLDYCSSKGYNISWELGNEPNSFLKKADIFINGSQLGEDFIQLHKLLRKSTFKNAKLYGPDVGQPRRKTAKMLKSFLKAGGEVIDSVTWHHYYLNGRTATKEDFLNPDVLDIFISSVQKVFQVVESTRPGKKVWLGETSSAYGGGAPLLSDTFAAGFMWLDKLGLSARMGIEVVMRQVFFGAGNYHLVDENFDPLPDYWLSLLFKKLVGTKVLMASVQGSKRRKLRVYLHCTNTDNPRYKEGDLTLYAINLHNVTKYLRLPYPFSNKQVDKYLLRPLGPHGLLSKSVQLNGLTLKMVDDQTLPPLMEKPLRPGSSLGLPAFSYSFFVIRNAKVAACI
T2 sequence (Q9Y251 36-109 limits assumed): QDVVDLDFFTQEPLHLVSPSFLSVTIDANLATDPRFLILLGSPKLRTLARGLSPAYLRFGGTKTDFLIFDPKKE
Outline: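 Recombinant human enzyme was incubated with synthesized glucuronide substrate in an enzyme-optimized pH 5 buffer for 24 h at 37°C. Activity was taken from quantitation of the remaining glucuronide substrate and the released aglycone product. n=3–6 per group.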

[3] = type: in vivo, mice (C57BL/6J, C3H/HeJ, mps/mps); conditions: for concentration at 20 min: mouse, ip, 100 mg/kg
Outline: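 Test compound dosed IP at 100 mg/kg in DMSO to 15-week female BL/6J, female HeJ and male mps/mps mice (n=3–5/group). Blood and marrow were taken under isoflurane at 20 min. Marrow pellets were resuspended in 50 mM sodium acetate pH 5 and held 2 h on ice, then supernatants were kept. Serum was acidified to pH 5, and aglycone and glucuronide were measured by HLB solid-phase extraction and LC/MS. Mean ± SEM.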

GUSB [4] = molecular target: T1, GUSB; type: biochemical, C57BL/6NJ mice; conditions: 10 μM added in vitro, 2 h, 37°C, physiologic pH
[5] = type: in vivo, mice (C57BL/6J, C3H/HeJ); conditions: mouse, po, 500 mg/kg
Outline: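 Oral gavage of 500 mg/kg in DMSO to C57BL/6J and C3H/HeJ mice (n=3–4/group), with sampling at 30 min under isoflurane. Marrow pellets were suspended in 50 mM sodium acetate pH 5 for 2 h on ice and centrifuged. Serum was acidified to pH 5 with HCl before HLB extraction and LC/MS. Marrow concentrations were corrected to pellet volume, assuming density 1.06 g/ml. Mean ± SEM.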

## COc1cc(/C=C/C(=O)CC(=O)/C=C/c2ccc(O[C@@H]3O[C@H](C(=O)O)[C@@H](O)[C@H](O)[C@H]3O)c(OC)c2)ccc1O [curcumin-glucuronide]
[1]
  Effect on RANKL-stimulated osteoclast formation: without effect
GUSB [2]
  Deconjugation by soluble GUSB activity in cell-free marrow fractions: sufficient to deconjugate
rh-HPSE
  Ability of HPSE to deconjugate curcumin glucuronide: only GUSB and KL were able to deconjugate
[3]; female, C3H/HeJ, bone marrow suspension
  concentration at 20 min: 2.7 µM
[3]; female, C3H/HeJ, serum
  concentration at 20 min: 92.1 µM
[3]; female, C57BL/6J, bone marrow suspension
  concentration at 20 min: 1.3 µM
[3]; female, C57BL/6J, serum
  concentration at 20 min: 92.7 µM
[3]; male, mps/mps, serum
  concentration at 20 min: 151 µM
[3]; mps/mps mice, IP curcumin
  Increase of bone marrow curcumin-glucuronide concentrations vs BL/6J: 4 fold
GUSB [4]
  Deconjugation in conditioned media from bone marrow cells: forming detectable aglycone curcumin
[5]; C57BL/6J, bone marrow suspension
  concentration at 30 min: 0.36 µM
[5]; C57BL/6J, serum
  concentration at 30 min: 82.7 µM
[5]; male, C3H/HeJ, bone marrow suspension
  concentration at 30 min: 1.19 µM
[5]; male, C3H/HeJ, serum
  concentration at 30 min: 80 µM
